What was measured:
[1] = tested on: HepG2; assay: Cytotoxicity against human HepG2 cells assessed as reduction in cell viability up to 400 uM after 48 hrs by CellTiter-Glo assay; format: cell-based; details: hepg2, 48 h
Method in brief: (§1)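 HEK293T and HepG2 cells grown in high-glucose DMEM with non-essential amino acids, 10 mM HEPES, penicillin/streptomycin and 10% heat-inactivated FBS. Cells were harvested with trypsin and plated; compound was pin-transferred 3 h later. Incubation was 48 h, then CellTiter-Glo luminescence was read. Controls were DMSO (negative) and a cytotoxic aminoketone (positive). Quadruplicates, three independent runs, normalized to controls, nonlinear regression.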

[2] = tested on: Liver; assay: Half life in mouse liver microsomes at 10 uM by LC-MS/MS analysis; format: ADME, microsome
Method in brief: (§2)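 Compound at 10 μM final was preincubated 5 min at 37 °C with NADPH regenerating system in phosphate buffer, pH 7.4. Human or mouse liver microsomes (0.5 mg/mL protein) were added to start the reaction. Samples were taken at 0 (no microsomes) and 10–60 min and measured by LC-MS/MS against an internal standard. Half-life = 0.693/k, with k the slope of ln peak-area ratio versus time. Three experiments, each in duplicate.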

[3] = tested on: HEK-293T; assay: Cytotoxicity against HEK293T cells assessed as reduction in cell viability up to 400 uM after 48 hrs by CellTiter-Glo assay; format: cell-based; details: human; method in brief: as §1
[4] = Drug metabolism in mouse liver microsomes assessed as CYP450 mediated-O-demethylated 7-bromo-2-(4-hydroxyphenyl)-2H-pyrazolo[4,3-c]quinolin-3(5H)-one metabolite formation after 60 mins by LC-MS analysis; format: ADME; details: 1 h
Method in brief: (§3)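 The 60-min samples from the human or mouse liver microsome incubations (10 µM compound, 0.5 mg/mL protein, NADPH regenerating system, 37 °C, pH 7.4) were run on LC-MS in SIM mode with dual ESI/APCI ionization. The method was calibrated to each component's retention time and mass, and the peak intensities of the parent and O-demethylated metabolites were measured.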

[5] = Metabolic stability in human liver microsomes assessed as parent compound remaining at 10 uM after 60 mins by LC-MS analysis; format: ADME, microsome; details: read-out: Stability
Method in brief: (§4)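 The 60 min samples of the microsomal incubation (10 μM compound, human or mouse liver microsomes at 0.5 mg/mL, NADPH regenerating system, 37 °C) were analysed by LC-MS. Detection used SIM mode with dual ESI/APCI ionization, calibrated to the retention times and masses of the parent and its O-demethylated metabolites. Peak intensities were measured.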

[6] = target: Voltage-gated inwardly rectifying potassium channel KCNH2 (Homo sapiens, UniProt Q12809); assay: Displacement of [3H]-dofetilide from human ERG expressed in HEK cell membranes at >10 uM after 60 to 90 mins by scintillation counting
Sequence of Voltage-gated inwardly rectifying potassium channel KCNH2 (Q12809 whole entry): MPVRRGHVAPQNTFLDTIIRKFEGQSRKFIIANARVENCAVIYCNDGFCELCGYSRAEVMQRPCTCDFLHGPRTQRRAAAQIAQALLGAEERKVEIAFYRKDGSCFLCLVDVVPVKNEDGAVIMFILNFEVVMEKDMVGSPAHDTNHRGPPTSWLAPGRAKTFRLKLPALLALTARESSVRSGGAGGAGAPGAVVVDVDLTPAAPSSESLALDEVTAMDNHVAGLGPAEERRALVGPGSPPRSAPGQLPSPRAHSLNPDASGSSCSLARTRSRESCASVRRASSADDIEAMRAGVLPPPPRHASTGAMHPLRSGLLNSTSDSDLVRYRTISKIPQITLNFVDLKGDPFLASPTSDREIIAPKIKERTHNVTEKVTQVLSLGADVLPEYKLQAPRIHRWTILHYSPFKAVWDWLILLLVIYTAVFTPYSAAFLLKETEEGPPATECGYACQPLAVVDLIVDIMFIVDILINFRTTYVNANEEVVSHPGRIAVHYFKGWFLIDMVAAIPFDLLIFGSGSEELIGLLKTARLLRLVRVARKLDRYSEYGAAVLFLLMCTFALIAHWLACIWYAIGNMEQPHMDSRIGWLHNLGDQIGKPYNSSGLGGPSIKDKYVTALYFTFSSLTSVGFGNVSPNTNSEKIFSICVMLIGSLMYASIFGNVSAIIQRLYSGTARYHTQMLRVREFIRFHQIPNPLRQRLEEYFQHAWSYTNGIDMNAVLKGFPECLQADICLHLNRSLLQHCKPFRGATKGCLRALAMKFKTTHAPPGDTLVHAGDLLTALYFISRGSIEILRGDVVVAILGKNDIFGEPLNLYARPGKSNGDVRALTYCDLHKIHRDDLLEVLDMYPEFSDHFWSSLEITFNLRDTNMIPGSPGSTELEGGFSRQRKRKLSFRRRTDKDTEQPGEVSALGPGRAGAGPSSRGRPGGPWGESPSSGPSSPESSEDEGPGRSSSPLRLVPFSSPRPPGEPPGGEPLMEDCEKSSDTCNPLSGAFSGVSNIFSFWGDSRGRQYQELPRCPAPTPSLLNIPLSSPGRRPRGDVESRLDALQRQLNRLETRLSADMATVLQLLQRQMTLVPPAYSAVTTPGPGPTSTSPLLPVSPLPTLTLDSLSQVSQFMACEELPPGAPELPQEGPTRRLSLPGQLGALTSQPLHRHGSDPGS

[7] = tested on: Mus musculus; assay: Neurotoxicity in Swiss Webster mouse assessed as induction of motor impairment at 40 mg/kg administered via oral gavage measured after 10 to 60 mins by rotarod method; format: toxicity, organism-based; details: in vivo
Method in brief: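 Female mice were given a single oral gavage dose of 40 mg/kg, either in 50% PBS/40% propylene glycol/10% DMSO or, for poorly soluble compounds, in 2% polyethylene glycol plus 2.5% hydroxymethyl cellulose. Rotarod performance was tested 10, 30 and 60 min after dosing, with diazepam 5 mg/kg as positive control.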

[8] = Metabolic stability in mouse liver microsomes assessed as parent compound remaining at 10 uM after 60 mins by LC-MS analysis; format: ADME, microsome; details: read-out: Stability; method in brief: as §4
[9] = Drug metabolism in human liver microsomes assessed as CYP450 mediated-O-demethylated 7-bromo-2-(4-hydroxyphenyl)-2H-pyrazolo[4,3-c]quinolin-3(5H)-one metabolite formation after 60 mins by LC-MS analysis; format: ADME; details: 1 h; method in brief: as §3
[10] = Drug metabolism in mouse liver microsomes assessed as CYP450 mediated-O-demethylated 7-hydroxy-2-(4-hydroxyphenyl)-2H-pyrazolo[4,3-c]quinolin-3(5H)-one metabolite formation after 60 mins by LC-MS analysis; format: ADME; details: 1 h; method in brief: as §3
[11] = Drug metabolism in mouse liver microsomes assessed as CYP450 mediated-O-demethylated 7-hydroxy-2-(4-methoxyphenyl)-2H-pyrazolo[4,3-c]quinolin-3(5H)-one metabolite formation after 60 mins by LC-MS analysis; format: ADME; details: 1 h; method in brief: as §3
[12] = Drug metabolism in human liver microsomes assessed as CYP450 mediated-O-demethylated 7-hydroxy-2-(4-methoxyphenyl)-2H-pyrazolo[4,3-c]quinolin-3(5H)-one metabolite formation after 60 mins by LC-MS analysis; format: ADME; details: 1 h; method in brief: as §3
[13] = Tmax in Wistar rat plasma at 10 mg/kg, ip administered as single dose by HPLC-MS/MS analysis; format: ADME, organism-based
Method in brief: (§5)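 Male Wistar rats (250–350 g) received a single i.p. dose of 10 mg/kg as a 5 mg/ml suspension in 85% water, 14% propylene glycol and 1% Tween 80. Three rats per time point were sacrificed at 5, 20, 60, 180 and 720 min for plasma and brain. Samples were cleaned up by solid-phase extraction and quantified by HPLC-MS/MS.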

[14] = AUC (0 to 12 hrs) in Wistar rat plasma at 10 mg/kg, ip administered as single dose by HPLC-MS/MS analysis; format: ADME, organism-based; set-up: time < 12 hr, dose 10 mg/kg, route intraperitoneal
[15] = Cmax in Wistar rat brain at 10 mg/kg, ip administered as single dose measured at 5 to 720 mins post dose by HPLC-MS/MS analysis; format: ADME, organism-based; set-up: dose 10 mg/kg, route intraperitoneal
Method in brief: (§6)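 Male Wistar rats (250-350 g) given a single 10 mg/kg i.p. dose of a 5 mg/ml suspension in 85% distilled water, 14% propylene glycol, 1% Tween 80. Three rats per time point (5, 20, 60, 180, 720 min). Blood and brain were collected after sacrifice. Drug was recovered by solid phase extraction and quantified by HPLC-MS/MS.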

[16] = Terminal elimination half-life in Wistar rat plasma at 10 mg/kg, ip administered as single dose by HPLC-MS/MS analysis; format: ADME, organism-based; details: read-out: beta t1/2 (converted); method in brief: as §5
[17] = Drug metabolism in human liver microsomes assessed as CYP450 mediated-O-demethylated 7-hydroxy-2-(4-hydroxyphenyl)-2H-pyrazolo[4,3-c]quinolin-3(5H)-one metabolite formation after 60 mins by LC-MS analysis; format: ADME; details: 1 h; method in brief: as §3
[18] = Tmax in Wistar rat brain at 10 mg/kg, ip administered as single dose by HPLC-MS/MS analysis; format: ADME, organism-based; method in brief: as §5
[19] = tested on: Liver; assay: Half life in human liver microsomes at 10 uM by LC-MS/MS analysis; format: ADME, microsome; method in brief: as §2
[20] = tested on: Brain; assay: AUC (0 to 12 hrs) in Wistar rat brain at 10 mg/kg, ip administered as single dose by HPLC-MS/MS analysis; format: ADME, organism-based; set-up: dose 10 mg/kg, time < 12 hr, route intraperitoneal; details: in vivo
[21] = Cmax in Wistar rat plasma at 10 mg/kg, ip administered as single dose measured at 5 to 720 mins post dose by HPLC-MS/MS analysis; format: ADME, organism-based; set-up: dose 10 mg/kg, route intraperitoneal; method in brief: as §6
[22] = Drug metabolism in human liver microsomes assessed as CYP450 mediated-O-demethylated 2-(4-hydroxyphenyl)-7-(trideuteriomethoxy)-5H-pyrazolo[4,3-c]quinolin-3-one metabolite formation after 60 mins by LC-MS analysis; format: ADME; details: 1 h; method in brief: as §3
[23] = Drug metabolism in mouse liver microsomes assessed as CYP450 mediated-O-demethylated 2-(4-hydroxyphenyl)-7-(trideuteriomethoxy)-5H-pyrazolo[4,3-c]quinolin-3-one metabolite formation after 60 mins by LC-MS analysis; format: ADME; details: 1 h; method in brief: as §3
[24] = Ratio of brain AUC (0 to t) to plasma AUC (0 to t), Kp of the compound in Wistar rat at 10 mg/kg, ip administered as single dose by HPLC-MS/MS analysis; format: ADME, organism-based
[25] = Terminal elimination half-life in Wistar rat brain at 10 mg/kg, ip administered as single dose by HPLC-MS/MS analysis; format: ADME, organism-based; details: read-out: beta t1/2 (converted); method in brief: as §5
[26] = Drug metabolism in mouse liver microsomes assessed as CYP450 mediated-O-demethylated 7-hydroxy-2-(6-hydroxypyridin-3-yl)-2H-pyrazolo[4,3-c]quinolin-3(5H)-one metabolite formation after 60 mins by LC-MS analysis; format: ADME; details: 1 h; method in brief: as §3
[27] = Drug metabolism in human liver microsomes assessed as CYP450 mediated-O-demethylated 7-hydroxy-2-(6-hydroxypyridin-3-yl)-2H-pyrazolo[4,3-c]quinolin-3(5H)-one metabolite formation after 60 mins by LC-MS analysis; format: ADME; details: 1 h; method in brief: as §3
[28] = Drug metabolism in human liver microsomes assessed as CYP450 mediated-O-demethylated 2-(6-hydroxy-3-pyridyl)-7-(trideuteriomethoxy)-5H-pyrazolo[4,3-c]quinolin-3-one metabolite formation after 60 mins by LC-MS analysis; format: ADME; details: 1 h; method in brief: as §3
[29] = Drug metabolism in mouse liver microsomes assessed as CYP450 mediated-O-demethylated 7-hydroxy-2-(6-methoxypyridin-3-yl)-2H-pyrazolo[4,3-c]quinolin-3(5H)-one metabolite formation after 60 mins by LC-MS analysis; format: ADME; details: 1 h; method in brief: as §3
[30] = Drug metabolism in mouse liver microsomes assessed as CYP450 mediated-O-demethylated 2-(6-hydroxy-3-pyridyl)-7-(trideuteriomethoxy)-5H-pyrazolo[4,3-c]quinolin-3-one metabolite formation after 60 mins by LC-MS analysis; format: ADME; details: 1 h; method in brief: as §3
[31] = Drug metabolism in human liver microsomes assessed as CYP450 mediated-O-demethylated 7-hydroxy-2-(6-methoxypyridin-3-yl)-2H-pyrazolo[4,3-c]quinolin-3(5H)-one metabolite formation after 60 mins by LC-MS analysis; format: ADME; details: 1 h; method in brief: as §3

| SMILES | Activity [1] | Activity [3] | remaining at 1 h, 10 µM [5] [%] | inhibition (INH) [6] | Activity [7] | remaining at 1 h, 10 µM [8] [%] | Tmax [13] [h] | AUC(0-t) at 12 h [14] [ng·h/mL] | Cmax [15] [ng/g] | half-life [16] [h] | Tmax [18] [h] | AUC [20] [ng·h/g] | Cmax [21] [ng/mL] | half-life [25] [h] | other results |
| --- | --- | --- | --- | --- | --- | --- | --- | --- | --- | --- | --- | --- | --- | --- | --- |
| [2H]C([2H])([2H])Oc1ccc(-n2nc3c4ccc(Br)cc4[nH]cc-3c2=O)cc1 | Non-Toxic | Non-Toxic | 81.5 | Not Active | Non-Toxic | 73.8 |  |  |  |  |  |  |  |  | t1/2 [2]: 2.3 h; Drug metabolism [4]: Metabolite_Detected; Drug metabolism [9]: Metabolite_Detected |
| [2H]C([2H])([2H])Oc1ccc2c3nn(-c4ccc(OC)cc4)c(=O)c-3c[nH]c2c1 | Non-Toxic | Non-Toxic | 92 | Not Active | Non-Toxic | 93.2 | 1.67 | 25300 | 657 | 2.46 | 2.11 | 4125.92 | 3740 | 2.6 | Drug metabolism [10]: Metabolite_Detected; Drug metabolism [11]: Metabolite_Detected; Drug metabolism [12]: Metabolite_Detected; Drug metabolism [17]: Metabolite_Detected; t1/2 [19]: 11.1 h; Drug metabolism [22]: Metabolite_Detected; Drug metabolism [23]: Metabolite_Detected; Kp [24]: 0.16 |
| [2H]C([2H])([2H])Oc1ccc2c3nn(-c4ccc(OC)nc4)c(=O)c-3c[nH]c2c1 | Non-Toxic | Non-Toxic | 92.3 | Not Active | Non-Toxic | 91.4 | 1 | 6020 | 215 | 18 | 1.67 | 1502.14 | 1250 | 9.07 | Drug metabolism [26]: Metabolite_Detected; Drug metabolism [27]: Metabolite_Detected; Drug metabolism [28]: Metabolite_Detected; Drug metabolism [29]: Metabolite_Detected; Drug metabolism [30]: Metabolite_Detected; Drug metabolism [31]: Metabolite_Detected |
